Measured values of several laboratories.
CASP8: Caspase-8 (CASP8, Homo sapiens, UniProt Q14790)
HTR5A: 5-hydroxytryptamine receptor 5A (HTR5A, Homo sapiens, UniProt P47898)
ABHD6: Monoacylglycerol lipase ABHD6 (ABHD6, Homo sapiens, UniProt Q9BV23)

CN(C)C(=O)COC(=O)Cc1ccc(OC(=O)c2ccc(NC(=N)N)cc2)cc1 has an inhibition of 0% (CASP8; enzyme activity, inhibitor; 10 µM).
With CCN(CC)CCCC[C@H](NC(=O)[C@H](CC(C)C)NC(=O)[C@H](C)NC(=O)[C@H](Cc1ccccc1)NC(=O)c1ccc(C(C)(C)C)cc1)C(=O)N[C@@H](CO)C(=O)OC the inhibition was -10% (Neurotensin receptor type 1 (NTSR1, Homo sapiens, UniProt P30989); ligand displacement, radioligand; 10 µM).
O=C1N=C(N2CCCCN2)S/C1=C\c1ccc(F)cc1O has an inhibition of < 10% (HTR5A; ligand displacement, radioligand; 10 µM).
CN(C)C(=O)Oc1nsnc1N1CCCCC1 gave an inhibition of 10% (ABHD6; enzyme activity, inhibitor, fluorescence; 1 µM, lysate).
With c1ccc(C(NCCNC(c2ccccc2)c2ccccc2)c2ccccc2)cc1 the inhibition was 10% (D(4) dopamine receptor (DRD4, Homo sapiens, UniProt P21917, del265-296); cell-free assay; 10 µM).
CCOC(=O)c1ccc(OC(=O)CCCCCNC(=N)N)cc1 has an inhibition of 1% (CASP8; enzyme activity, inhibitor; 10 µM).
COCc1c(-c2cc3cc(C)cc(OC)c3s2)c2c(N)ncnn2c1CN1CCNC(=O)C1 has an inhibition of 89% (Mitogen-activated protein kinase kinase kinase 19 (MAP3K19, Homo sapiens, UniProt Q56UN5); cell-free assay, competition with immobilised ligand; 1 µM).
COc1cc2c3c(c1OC)-c1cc4c(cc1CC3N(C)CC2)OCO4 (racemic) has an inhibition of 92.8% (HTR5A; ligand displacement, radioligand; 10 µM).
For Cn1cc(-c2cccc(N3CCc4c(sc5c4CC(C)(C)C5)C3=O)c2CO)cc(Nc2ccncn2)c1=O, the inhibition was 14% (Beta-adrenergic receptor kinase 1 (GRK2, Homo sapiens, UniProt P25098); enzyme activity, inhibitor; 1 µM).
With C#Cc1n[nH]c2c(-c3cn([C@@H](C)c4ccccn4)c(=O)[nH]c3=O)cc(F)cc12 the inhibition was 3.8% (RAC-beta serine/threonine-protein kinase (AKT2, Homo sapiens, UniProt P31751); enzyme activity, inhibitor; 0.1 µM).
Cc1ccccc1N(C)C(=O)Oc1nsnc1N1CCCCC1 has an inhibition of 17% (ABHD6; enzyme activity, inhibitor, fluorescence; 1 µM, lysate).
Cn1cc(-c2cc(F)cc(N3CCn4c(cc5c4CCCC5)C3=O)c2CO)cc(Nc2ccc(N3CCN(C4COC4)CC3)cn2)c1=O has an inhibition of 18% (Casein kinase II subunit alpha (CSNK2A1, Homo sapiens, UniProt P68400); enzyme activity, inhibitor; 0.1 µM).
With N=C(N)c1ccc2cc(OC(=O)c3ccc(N=C(N)N)cc3)ccc2c1 the inhibition was 0% (CASP8; enzyme activity, inhibitor; 10 µM).
For CN(CCN1CCC(OC(=O)Nc2ccccc2-c2ccccc2)CC1)C(=O)c1ccc(CN2CCC(C(N)=O)CC2)cc1, the inhibition was -4% (D(4) dopamine receptor (DRD4, Homo sapiens, UniProt P21917); ligand displacement, radioligand; 1 µM).
